# Several values for one entry are separate records, joined by “and”; a condition that tells them apart may be missing. Equal entries are not always repeated.
# System: Fibroblast
# Assay: Multiplex assay against human fibroblast
# Format: toxicity, cell-based
# Outline: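 Per cents of healthy-nucleus cells form the tubulin, mitochondrial-mass and membrane-permeability phenotype values. Live cells were stained at seeding with Hoechst33342, BioTracker Green Microtubule Cytoskeleton Dye, MitoTracker Red and Annexin V Alexa Fluor 680. After compound addition they were imaged on a CQ1 microscope at 37°C and 5% CO2, and CellPathfinder machine-learning gating split them into Hoechst high-intensity objects or normal cells, normal cells into healthy, pyknosed or fragmented nuclei, and pyknosed cells into mitotic or apoptotic.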
# [1] = 12 h, 1 µM, compound concentration 1 uM
# [2] = 12 h, 10 µM, compound concentration 10 uM
# [3] = 24 h, 1 µM, compound concentration 1 uM
# [4] = 24 h, 10 µM, compound concentration 10 uM
# [5] = 48 h, 1 µM, compound concentration 1 uM
# [6] = 48 h, 10 µM, compound concentration 10 uM
smiles,measurement,setting,value
COc1cccc2c1c(NS(=O)(=O)c1ccc(Cl)s1)nn2Cc1cccc(CNC(=O)C(C)(C)O)c1,Population Apoptotic (%),[1],43% and 33%
same,Population Fragmented Nuclei (%),[1],16% and 26%
same,Population Healthy Nuclei (%),[1],66% and 54%
same,Population Hoechst High Intensity Objects (%),[1],0%
same,Population Membrane Permeable-Phenotype (%),[1],1% and 4%
same,Population Mitochondria Different-Phenotype (%),[1],2% and 1%
same,Population Mitotic Cells (%),[1],56% and 66%
same,Population Normal (%),[1],99% and 100%
same,Population Pyknosed Nuclei (%),[1],17% and 18%
same,Population Tubulin-Different-Phenotype (%),[1],27% and 18%
same,Total Cell Count,[1],134 and 112
same,Population Apoptotic (%),[2],42% and 41%
same,Population Fragmented Nuclei (%),[2],13% and 24%
same,Population Healthy Nuclei (%),[2],72% and 55%
same,Population Hoechst High Intensity Objects (%),[2],2% and 7%
same,Population Membrane Permeable-Phenotype (%),[2],1% and 7%
same,Population Mitochondria Different-Phenotype (%),[2],11% and 4%
same,Population Mitotic Cells (%),[2],57% and 58%
same,Population Normal (%),[2],97% and 92%
same,Population Pyknosed Nuclei (%),[2],13% and 19%
same,Population Tubulin-Different-Phenotype (%),[2],37% and 55%
same,Total Cell Count,[2],211 and 174
same,Population Apoptotic (%),[3],55% and 50%
same,Population Fragmented Nuclei (%),[3],19% and 28%
same,Population Healthy Nuclei (%),[3],68% and 49%
same,Population Hoechst High Intensity Objects (%),[3],2% and 1%
same,Population Membrane Permeable-Phenotype (%),[3],2% and 7%
same,Population Mitochondria Different-Phenotype (%),[3],3% and 5%
same,Population Mitotic Cells (%),[3],44% and 50%
same,Population Normal (%),[3],97% and 98%
same,Population Pyknosed Nuclei (%),[3],12% and 22%
same,Population Tubulin-Different-Phenotype (%),[3],28% and 35%
same,Total Cell Count,[3],144 and 110
same,Population Apoptotic (%),[4],48% and 50%
same,Population Fragmented Nuclei (%),[4],11% and 22%
same,Population Healthy Nuclei (%),[4],74% and 55%
same,Population Hoechst High Intensity Objects (%),[4],2% and 8%
same,Population Membrane Permeable-Phenotype (%),[4],1% and 6%
same,Population Mitochondria Different-Phenotype (%),[4],7% and 2%
same,Population Mitotic Cells (%),[4],52% and 50%
same,Population Normal (%),[4],97% and 92%
same,Population Pyknosed Nuclei (%),[4],13% and 22%
same,Population Tubulin-Different-Phenotype (%),[4],30% and 48%
same,Total Cell Count,[4],190 and 175
same,Population Apoptotic (%),[5],62% and 75%
same,Population Fragmented Nuclei (%),[5],21% and 26%
same,Population Healthy Nuclei (%),[5],66% and 60%
same,Population Hoechst High Intensity Objects (%),[5],5% and 2%
same,Population Membrane Permeable-Phenotype (%),[5],1% and 8%
same,Population Mitochondria Different-Phenotype (%),[5],5% and 3%
same,Population Mitotic Cells (%),[5],37% and 25%
same,Population Normal (%),[5],94% and 97%
same,Population Pyknosed Nuclei (%),[5],12%
same,Population Tubulin-Different-Phenotype (%),[5],30% and 55%
same,Total Cell Count,[5],135 and 99
same,Population Apoptotic (%),[6],63% and 51%
same,Population Fragmented Nuclei (%),[6],13% and 33%
same,Population Healthy Nuclei (%),[6],73% and 49%
same,Population Hoechst High Intensity Objects (%),[6],5% and 6%
same,Population Membrane Permeable-Phenotype (%),[6],3%
same,Population Mitochondria Different-Phenotype (%),[6],10% and 4%
same,Population Mitotic Cells (%),[6],36% and 48%
same,Population Normal (%),[6],94% and 93%
same,Population Pyknosed Nuclei (%),[6],12% and 17%
same,Population Tubulin-Different-Phenotype (%),[6],40% and 43%
same,Total Cell Count,[6],187
CCOc1c2c(c(OCC)c3ncccc13)CN(c1ccc(CS(=O)(=O)NC(=O)Cc3ccccc3OC)cc1C)C2=O,Population Apoptotic (%),[1],44% and 38%
same,Population Fragmented Nuclei (%),[1],15% and 37%
same,Population Healthy Nuclei (%),[1],68% and 42%
same,Population Hoechst High Intensity Objects (%),[1],0% and 4%
same,Population Membrane Permeable-Phenotype (%),[1],1% and 8%
same,Population Mitochondria Different-Phenotype (%),[1],3% and 2%
same,Population Mitotic Cells (%),[1],55% and 61%
same,Population Normal (%),[1],99% and 95%
same,Population Pyknosed Nuclei (%),[1],15% and 19%
same,Population Tubulin-Different-Phenotype (%),[1],23% and 62%
same,Total Cell Count,[1],120 and 111
same,Population Apoptotic (%),[2],35% and 21%
same,Population Fragmented Nuclei (%),[2],15% and 19%
same,Population Healthy Nuclei (%),[2],63% and 50%
same,Population Hoechst High Intensity Objects (%),[2],1% and 3%
same,Population Membrane Permeable-Phenotype (%),[2],1% and 7%
same,Population Mitochondria Different-Phenotype (%),[2],6% and 8%
same,Population Mitotic Cells (%),[2],64% and 78%
same,Population Normal (%),[2],98% and 96%
same,Population Pyknosed Nuclei (%),[2],21% and 29%
same,Population Tubulin-Different-Phenotype (%),[2],27% and 54%
same,Total Cell Count,[2],161 and 146
same,Population Apoptotic (%),[3],56% and 46%
same,Population Fragmented Nuclei (%),[3],13% and 37%
same,Population Healthy Nuclei (%),[3],67% and 32%
same,Population Hoechst High Intensity Objects (%),[3],3% and 2%
same,Population Mitochondria Different-Phenotype (%),[3],3%
same,Population Mitotic Cells (%),[3],43% and 53%
same,Population Normal (%),[3],96% and 97%
same,Population Pyknosed Nuclei (%),[3],18% and 29%
same,Population Tubulin-Different-Phenotype (%),[3],23% and 69%
same,Total Cell Count,[3],127 and 104
same,Population Apoptotic (%),[4],42%
same,Population Fragmented Nuclei (%),[4],17% and 25%
same,Population Healthy Nuclei (%),[4],66% and 49%
same,Population Hoechst High Intensity Objects (%),[4],3% and 4%
same,Population Membrane Permeable-Phenotype (%),[4],1% and 5%
same,Population Mitochondria Different-Phenotype (%),[4],2%
same,Population Mitotic Cells (%),[4],57%
same,Population Normal (%),[4],96% and 95%
same,Population Pyknosed Nuclei (%),[4],15% and 25%
same,Population Tubulin-Different-Phenotype (%),[4],19% and 50%
same,Total Cell Count,[4],171 and 142
same,Population Apoptotic (%),[5],57% and 66%
same,Population Fragmented Nuclei (%),[5],18% and 47%
same,Population Healthy Nuclei (%),[5],66% and 40%
same,Population Hoechst High Intensity Objects (%),[5],3% and 5%
same,Population Membrane Permeable-Phenotype (%),[5],1% and 5%
same,Population Mitochondria Different-Phenotype (%),[5],3% and 7%
same,Population Mitotic Cells (%),[5],42% and 33%
same,Population Normal (%),[5],96% and 94%
same,Population Pyknosed Nuclei (%),[5],15% and 12%
same,Population Tubulin-Different-Phenotype (%),[5],26% and 72%
same,Total Cell Count,[5],128 and 105
same,Population Apoptotic (%),[6],71% and 29%
same,Population Fragmented Nuclei (%),[6],16% and 34%
same,Population Healthy Nuclei (%),[6],63% and 45%
same,Population Hoechst High Intensity Objects (%),[6],7% and 9%
same,Population Membrane Permeable-Phenotype (%),[6],1% and 7%
same,Population Mitochondria Different-Phenotype (%),[6],2% and 5%
same,Population Mitotic Cells (%),[6],28% and 70%
same,Population Normal (%),[6],92% and 90%
same,Population Pyknosed Nuclei (%),[6],20%
same,Population Tubulin-Different-Phenotype (%),[6],20% and 51%
same,Total Cell Count,[6],171 and 131
